ChEMBL document CHEMBL2163256, “6-(methylamino)hexane-1,2,3,4,5-pentanol 4-(((1S,2S)-1-hydroxy-2,3-dihydro-1H,1'H-[2,2-biinden]-2-yl)methyl)benzoate (PH46A): a novel small molecule with efficacy in murine models of colitis” (J Med Chem, 2012)
The source made the active and inactive calls. The rule behind the calls is not given here.

How the values were obtained:
[1] = system: Mus musculus; test: Antiinflammatory activity against po dosed DSS-induced colitis BALB/c mouse model assessed as reduction in shortening of colon administered daily once for 7 days measured on day 7 relative to vehicle-treated control; assay type: functional, organism-based
In short: (§1)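 Female SPF BALB/c mice, 6−8 weeks old; colitis induced by 5% DSS in tap drinking water (renewed every second day) for 7 days. Daily oral dosing for 7 days as suspension/solution in 0.5% carboxymethyl cellulose/2% Tween 80. Daily body weight; DAI per mouse each day from weight loss, occult blood and stool consistency; colon length at autopsy. Mean ± SEM, n = 6−7.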

[2] = system: Mus musculus; test: Antiinflammatory activity against po dosed DSS-induced colitis BALB/c mouse model assessed as reduction in IL6 level administered daily once for 7 days measured on day 7 relative to vehicle-treated control; assay type: functional, organism-based
In short: (§2)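 DSS colitis in female BALB/c mice (5% DSS in drinking water, 7 days, daily oral dosing). At autopsy, colon remaining after histology sampling snap-frozen, stored at −20 °C, thawed, contents removed, chopped and homogenized; supernatant protein determined. IL1b, IL6 and TNFα in colon supernatant by sandwich ELISA, expressed as ng/mg. Mean ± SEM, n = 6−7.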

[3] = system: Mus musculus; test: Antiinflammatory activity in IL-10 -/- BALB/c mouse assessed as prevention of rectal bleeding at 300 mg/kg, po administered as divided dose 3 times a week for 9 weeks relative to vehicle-treated control; assay type: functional, organism-based; parameters: dose 300 mg/kg
In short: (§3)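 IL-10−/− BALB/c-background mice, bred SPF, treated from 6−8 weeks of age by oral gavage of 300 mg/kg/week in distilled water (vehicle), Mon/Wed/Fri, for 9 weeks. Weight, rectal bleeding and prolapse monitored. At 9 weeks serum SAA was measured by sandwich ELISA. Proximal colon (1 cm) was fixed, H&E-stained and scored blinded by two observers (maximum 4). n = 9 vehicle, 11 treated; Student's t test.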

[4] = system: Mus musculus; test: Antiinflammatory activity against po dosed DSS-induced colitis BALB/c mouse model assessed as reduction in IL1b level administered daily once for 7 days measured on day 7 relative to vehicle-treated control; assay type: functional, organism-based; in short: as §2
[5] = system: Mus musculus; test: Antiinflammatory activity in IL-10 -/- BALB/c mouse assessed as prevention of weight loss at 300 mg/kg, po administered as divided dose 3 times a week for 9 weeks relative to vehicle-treated control; assay type: functional, organism-based; parameters: dose 300 mg/kg; in short: as §3
[6] = system: Mus musculus; test: Antiinflammatory activity against DSS-induced colitis BALB/c mouse model assessed as reduction in IL6 level at 30 mg/kg, po qd for 7 days measured on day 7 relative to vehicle-treated control; assay type: functional, organism-based; parameters: dose 30 mg/kg; in short: as §2
[7] = system: Mus musculus; test: Antiinflammatory activity against DSS-induced colitis BALB/c mouse model assessed as reduction in TNFalpha level at 30 mg/kg, po qd for 7 days measured on day 7 relative to vehicle-treated control; assay type: functional, organism-based; parameters: dose 30 mg/kg; in short: as §2
[8] = system: Mus musculus; test: Antiinflammatory activity against DSS-induced colitis BALB/c mouse model assessed as increase in colon lenght at 30 mg/kg, po qd for 7 days relative to vehicle-treated control; assay type: functional, organism-based; parameters: dose 30 mg/kg; in short: as §1
[9] = system: Mus musculus; test: Antiinflammatory activity against DSS-induced colitis BALB/c mouse model assessed as prevention of body weight loss at 10 mg/kg, po qd for 7 days relative to vehicle-treated control; assay type: functional, organism-based; parameters: dose 10 mg/kg; in short: as §1
[10] = system: Mus musculus; test: Antiinflammatory activity against po dosed DSS-induced colitis BALB/c mouse model assessed as reduction in histological colon damage score administered daily once for 7 days measured on day 7; assay type: functional, organism-based
In short: (§4)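 After 7 days of 5% DSS with daily oral dosing, about 1 cm distal colon was fixed in 10% formaldehyde-saline, paraffin-embedded, cut into 5 μm serial sections and H&E-stained. Scoring covered cell infiltration (0−3) and extent of injury (0−3), done blinded by two independent observers.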

[11] = system: Mus musculus; test: Antiinflammatory activity against DSS-induced colitis BALB/c mouse model assessed as reduction in IL1b level at 30 mg/kg, po qd for 7 days measured on day 7 relative to vehicle-treated control; assay type: functional, organism-based; parameters: dose 30 mg/kg; in short: as §2
[12] = system: Mus musculus; test: Antiinflammatory activity in IL-10 -/- BALB/c mouse assessed as prevention of rectal prolapse at 300 mg/kg, po administered as divided dose 3 times a week for 9 weeks relative to vehicle-treated control; assay type: functional, organism-based; parameters: dose 300 mg/kg; in short: as §3
[13] = system: Mus musculus; test: Antiinflammatory activity against DSS-induced colitis BALB/c mouse model assessed as decrease in disease activity index at 30 mg/kg, po qd for 7 days relative to vehicle-treated control; assay type: functional, organism-based; parameters: dose 30 mg/kg; in short: as §1
[14] = system: Mus musculus; test: Antiinflammatory activity against DSS-induced colitis BALB/c mouse model assessed as increase in colon lenght at 10 mg/kg, po qd for 7 days relative to vehicle-treated control; assay type: functional, organism-based; parameters: dose 10 mg/kg; in short: as §1
[15] = system: Mus musculus; test: Antiinflammatory activity against po dosed DSS-induced colitis BALB/c mouse model assessed as decrease in disease activity index administered daily once for 7 days measured on day 7 relative to vehicle-treated control; assay type: functional, organism-based; in short: as §1
[16] = system: Mus musculus; test: Antiinflammatory activity against po dosed DSS-induced colitis BALB/c mouse model assessed as reduction in TNFalpha level administered daily once for 7 days measured on day 7 relative to vehicle-treated control; assay type: functional, organism-based; in short: as §2
[17] = system: Mus musculus; test: Antiinflammatory activity against DSS-induced colitis BALB/c mouse model assessed as decrease in disease activity index at 10 mg/kg, po qd for 7 days relative to vehicle-treated control; assay type: functional, organism-based; parameters: dose 10 mg/kg; in short: as §1
[18] = system: Mus musculus; test: Antiinflammatory activity in IL-10 -/- BALB/c mouse assessed as reduction in histological colon damage score at 300 mg/kg, po administered as divided dose 3 times a week for 9 weeks relative to vehicle-treated control; assay type: functional, organism-based; parameters: dose 300 mg/kg; in short: as §3
[19] = system: Mus musculus; test: Antiinflammatory activity against DSS-induced colitis BALB/c mouse model assessed as reduction in TNFalpha level at 5 mg/kg, po qd for 7 days measured on day 7 relative to vehicle-treated control; assay type: functional, organism-based; parameters: dose 5 mg/kg; in short: as §2
[20] = system: Mus musculus; test: Antiinflammatory activity against DSS-induced colitis BALB/c mouse model assessed as reduction in IL6 level at 5 mg/kg, po qd for 7 days measured on day 7 relative to vehicle-treated control; assay type: functional, organism-based; parameters: dose 5 mg/kg; in short: as §2
[21] = system: Mus musculus; test: Antiinflammatory activity against DSS-induced colitis BALB/c mouse model assessed as decrease in myeloperoxidative activity at 5 mg/kg, po qd for 7 days measured on day 7 relative to vehicle-treated control; assay type: functional; parameters: scale not given: the % may be the effect or the level left
In short: (§5)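 In the 7-day 5% DSS BALB/c colitis model with daily oral dosing, colon MPO was measured in homogenized snap-frozen colon supernatant (protein determined) by a standard method.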

[22] = system: Mus musculus; test: Antiinflammatory activity against DSS-induced colitis BALB/c mouse model assessed as reduction in histological colon damage score at 5 mg/kg, po qd for 7 days measured on day 7 relative to vehicle-treated control; assay type: functional; parameters: scale not given: the % may be the effect or the level left; in short: as §4
[23] = system: Mus musculus; test: Antiinflammatory activity against DSS-induced colitis BALB/c mouse model assessed as decrease in disease activity index at 5 mg/kg, po qd for 7 days measured on day 7 relative to vehicle-treated control; assay type: functional; parameters: scale not given: the % may be the effect or the level left; in short: as §1
[24] = system: Mus musculus; test: Antiinflammatory activity against DSS-induced colitis BALB/c mouse model assessed as reduction in shortening of colon at 5 mg/kg, po qd for 7 days measured on day 7 relative to vehicle-treated control; assay type: functional; parameters: scale not given: the % may be the effect or the level left; in short: as §1
[25] = system: Mus musculus; test: Antiinflammatory activity against DSS-induced colitis BALB/c mouse model assessed as reduction in IL1b level at 5 mg/kg, po qd for 7 days measured on day 7 relative to vehicle-treated control; assay type: functional, organism-based; parameters: dose 5 mg/kg; in short: as §2
[26] = system: Mus musculus; test: Antiinflammatory activity against DSS-induced colitis BALB/c mouse model assessed as prevention of body weigth loss at 5 mg/kg, po qd for 7 days measured on day 7 relative to vehicle-treated control; assay type: functional; in short: as §1
[27] = system: Mus musculus; test: Toxicity in DSS-induced colitis BALB/c mouse model assessed as overt reactions at 30 mg/kg, po qd for 7 days relative to vehicle-treated control; assay type: organism-based; parameters: dose 30 mg/kg, route oral; details: in vivo, 168 h
[28] = system: Mus musculus; test: Antiinflammatory activity against DSS-induced colitis BALB/c mouse model assessed as reduction in histological colon damage score at 30 mg/kg, po qd for 7 days measured on day 7 relative to vehicle-treated control; assay type: functional; parameters: scale not given: the % may be the effect or the level left; in short: as §4
[29] = system: Mus musculus; test: Antiinflammatory activity against DSS-induced colitis BALB/c mouse model assessed as decrease in disease activity index at 3 mg/kg, po qd for 7 days measured on day 7 relative to vehicle-treated control; assay type: functional; parameters: scale not given: the % may be the effect or the level left; in short: as §1
[30] = system: Mus musculus; test: Antiinflammatory activity against DSS-induced colitis BALB/c mouse model assessed as decrease in myeloperoxidative activity at 30 mg/kg, po qd for 7 days measured on day 7 relative to vehicle-treated control; assay type: functional; parameters: scale not given: the % may be the effect or the level left; in short: as §5
[31] = system: Mus musculus; test: Antiinflammatory activity against DSS-induced colitis BALB/c mouse model assessed as prevention of body weigth loss at 30 mg/kg, po qd for 7 days measured on day 7 relative to vehicle-treated control; assay type: functional; in short: as §1
[32] = system: Mus musculus; test: Antiinflammatory activity against DSS-induced colitis BALB/c mouse model assessed as prevention of body weigth loss at 10 mg/kg, po qd for 7 days measured on day 7 relative to vehicle-treated control; assay type: functional; in short: as §1
[33] = system: Mus musculus; test: Antiinflammatory activity against DSS-induced colitis BALB/c mouse model assessed as decrease in disease activity index at 10 mg/kg, po qd for 7 days measured on day 7 relative to vehicle-treated control; assay type: functional; parameters: scale not given: the % may be the effect or the level left; in short: as §1
[34] = system: Mus musculus; test: Antiinflammatory activity against DSS-induced colitis BALB/c mouse model assessed as reduction in shortening of colon at 30 mg/kg, po qd for 7 days measured on day 7 relative to vehicle-treated control; assay type: functional; parameters: scale not given: the % may be the effect or the level left; in short: as §1
[35] = system: Mus musculus; test: Antiinflammatory activity in IL-10 -/- BALB/c mouse assessed as decrease in serum SAA level at 300 mg/kg, po administered as divided dose 3 times a week for 9 weeks (reference value: 468.9 +/- 38.37 ug/ml); assay type: functional; in short: as §3
[36] = system: Mus musculus; test: Antiinflammatory activity against DSS-induced colitis BALB/c mouse model assessed as decrease in disease activity index at 30 mg/kg, po qd for 7 days measured on day 7 relative to vehicle-treated control; assay type: functional; parameters: scale not given: the % may be the effect or the level left; in short: as §1

In the case of `O=C(O)c1ccc(C[C@@]2(C3=Cc4ccccc4C3)Cc3ccccc3[C@H]2O)cc1`, the Activity [1] is reported as “Dose-dependent effect”, the Activity [2] is reported as “Dose-dependent effect” and the Activity [3] is reported as “inactive”. The Activity [4] was “Dose-dependent effect”, the Activity [5] was “inactive” and the Activity [6] was “Active”. For the same compound, the Activity [7] was “Active”, the Activity [8] was “Active” and the Activity [9] was “Active”. The Activity [10] was “Dose-dependent effect”, the Activity [11] was “Active” and the Activity [12] was “inactive”. For the same compound, the Activity [13] was “Active”, the Activity [14] was “Active” and the Activity [15] was “Dose-dependent effect”. For the same compound, the Activity [16] was “Dose-dependent effect”, the Activity [17] was “Active” and the Activity [18] was “Active”.
In the case of `C[C@]12C=CC(=O)C=C1CC[C@@H]1[C@@H]2[C@@H](O)C[C@@]2(C)[C@H]1CC[C@]2(O)C(=O)CO` [PREDNISOLONE], the Activity [19] is reported as “Active”, the Activity [20] is reported as “Active” and the Activity [21] is reported as 54%. The Activity [22] was 26%, the Activity [23] was 50% and the Activity [24] was 39%. For the same compound, the Activity [25] was “Active” and the Activity [26] was 12.6%.
For `O=C(O)c1ccc(C[C@]2(C3=Cc4ccccc4C3)Cc3ccccc3[C@H]2O)cc1`, the Activity [27] was “Non-toxic”, the Activity [8] was “Active” and the Activity [13] was “Active”. For the same compound, the Activity [14] was “inactive” and the Activity [17] was “inactive”.
In the case of `CNC[C@H](O)[C@@H](O)[C@H](O)[C@H](O)CO.O=C(O)c1ccc(C[C@@]2(C3=Cc4ccccc4C3)Cc3ccccc3[C@H]2O)cc1`, the Activity [28] is reported as greater than 75%, the Activity [29] is reported as 24% and the Activity [30] is reported as 63%. For the same compound, the Activity [31] was 6.2%, the Activity [32] was 12.8% and the Activity [33] was 54%. The Activity [34] was 76%, the Activity [35] was 342.7 µg/mL and the Activity [36] was 80%.
